Measured values taken from ChEMBL document CHEMBL1152954, “Discovery, characterization and comparison of inhibitors of Bacillus anthracis and Staphylococcus aureus replicative DNA helicases” (Bioorg Med Chem, 2009).
Converted amounts (≈) assume the structure as drawn. The source made the active and inactive calls. The rule behind the calls is not given here.

Columns and labels:
[1] = tested on: Staphylococcus aureus; test: Antibacterial activity against Staphylococcus aureus Smith by broth microdilution method; type: functional
[2] = tested on: HeLa; test: Cytotoxicity against human HeLa cells by MTT assay; type: cell-based
[3] = tested on: Bacillus anthracis; test: Antibacterial activity against permeabilized polA-deficient Bacillus anthracis Sterne assessed as inhibition of DNA replication by cell based assay; type: functional, organism-based
Summary of the method: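 ATP-dependent DNA replication measured in permeabilized ΔpolA B. anthracis Sterne cells by a modified Brown et al. method, testing whether compounds block an intact replisome.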

[4] = tested on: Staphylococcus aureus; test: Antibacterial activity against methicillin-resistant Staphylococcus aureus isolate 1094 by broth microdilution method; type: functional
[5] = tested on: Bacillus subtilis; test: Antibacterial activity against Bacillus subtilis BD54 by broth microdilution method; type: functional
[6] = Selectivity ratio of IC50 for Staphylococcus aureus Smith DNA helicase DnaC to IC50 for Bacillus anthracis DNA helicase DnaB
[7] = tested on: Bacillus thuringiensis; test: Antibacterial activity against Bacillus thuringiensis ATCC 10792 by broth microdilution method; type: functional
[8] = tested on: Bacillus subtilis; test: Inhibition of Bacillus subtilis DNA gyrase up to 50 uM by gel mobility assay
Summary of the method: (§1)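 B. subtilis DNA gyrase activity measured by a published gel mobility assay; compounds tested up to 50 μM.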

[9] = tested on: Escherichia coli; test: Antibacterial activity against TolC deficient Escherichia coli 701 by broth microdilution method; type: functional
[10] = tested on: Staphylococcus aureus; test: Antibacterial activity against Staphylococcus aureus ATCC 25923 by broth microdilution method; type: functional
[11] = tested on: Bacillus licheniformis; test: Antibacterial activity against Bacillus licheniformis ATCC 14580 by broth microdilution method; type: functional; settings: DSM 13=ATCC 14580
[12] = tested on: Escherichia coli; test: Antibacterial activity against Escherichia coli 700 expressing […] gene by broth microdilution method; type: functional
[13] = tested on: Bacillus cereus; test: Antibacterial activity against Bacillus cereus ATCC 4342 by broth microdilution method; type: functional
[14] = tested on: Priestia megaterium; test: Antibacterial activity against Bacillus megaterium ATCC 12872 by broth microdilution method; type: functional
[15] = tested on: Bacillus anthracis; test: Antibacterial activity against Bacillus anthracis Sterne by broth microdilution method; type: functional
[16] = tested on: Enterococcus faecalis; test: Antibacterial activity against vancomycin-resistant Enterococcus faecalis ATCC 51575 by broth microdilution method; type: functional
[17] = target: T1, DnaC helicase (Staphylococcus aureus, UniProt Q9AQH7); test: Inhibition of Staphylococcus aureus Smith DNA helicase DnaC assessed as strand unwinding after 30 mins by FRET assay
T1 sequence (Q9AQH7 whole entry): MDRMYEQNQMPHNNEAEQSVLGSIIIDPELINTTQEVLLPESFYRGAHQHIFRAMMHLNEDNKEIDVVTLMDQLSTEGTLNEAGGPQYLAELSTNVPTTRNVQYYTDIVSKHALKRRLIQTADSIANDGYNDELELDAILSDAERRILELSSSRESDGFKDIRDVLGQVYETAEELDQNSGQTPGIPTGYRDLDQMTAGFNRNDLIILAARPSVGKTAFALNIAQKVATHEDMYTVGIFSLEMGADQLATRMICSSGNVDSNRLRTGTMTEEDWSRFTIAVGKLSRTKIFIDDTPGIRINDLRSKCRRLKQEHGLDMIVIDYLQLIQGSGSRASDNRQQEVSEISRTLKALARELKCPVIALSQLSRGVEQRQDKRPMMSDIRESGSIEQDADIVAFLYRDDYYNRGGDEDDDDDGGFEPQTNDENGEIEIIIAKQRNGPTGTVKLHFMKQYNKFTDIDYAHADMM

[18] = tested on: Geobacillus stearothermophilus; test: Antibacterial activity against Bacillus stearothermophilus ATCC 12980 by broth microdilution method; type: functional
[19] = tested on: Enterococcus faecalis; test: Antibacterial activity against Enterococcus faecalis ATCC 29212 by broth microdilution method; type: functional
[20] = tested on: Bacillus subtilis; test: Inhibition of Bacillus subtilis class C DNA polymerase 3
Summary of the method: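 B. subtilis Pol IIIC polymerase assay in 96-well format on DNase-activated chromosomal DNA substrate, which needs no helicase function.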

[21] = tested on: Bacillus anthracis; test: Inhibition of single strand DNA-stimulated ATPase activity of Bacillus anthracis DNA helicase DnaB at 100 uM
Summary of the method: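 ssDNA-stimulated ATPase of B. anthracis helicase assayed with 100 μM inhibitor, 0.5 mM ATP and 200 pmole M13mp19 single-stranded DNA.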

[22] = tested on: Bacillus anthracis; test: Inhibition of Bacillus anthracis DNA helicase DnaB by competitive inhibition assay in presence of ATP
Summary of the method: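 Helicase FRET unwinding kinetics with B. anthracis enzyme, varying both ATP (0.625, 1.25, 2.5 mM and higher) and inhibitor concentrations; analysed by Dixon plot (1/V vs [I]).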

[23] = tested on: Bacillus anthracis; test: Inhibition of Bacillus anthracis DNA helicase DnaB by Lineweaver-Burke plot analysis in presence of DNA substrate
Summary of the method: (§2)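 FRET strand-unwinding assay with purified B. anthracis helicase, 6-FAM/BHQ1 annealed 60-mer duplex, pH 7.9 Tris, 2 mM MgCl2, 25 mM NaCl, 0.01% Triton X-100, 2.5 mM ATP, room temperature 30 min. Oligo substrate and inhibitor concentrations varied; Ki taken from a Dixon plot.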

[24] = Inhibition of Bacillus anthracis DNA helicase DnaB by Dixon plot analysis in presence of annealed oligonucleotide substrate; summary of the method: as §2
[25] = tested on: Bacillus anthracis; test: Antibacterial activity against Bacillus anthracis Sterne at 4 times MIC within 5.5 hrs; type: functional, organism-based
[26] = Inhibition of Bacillus subtilis DNA gyrase by gel mobility assay; summary of the method: as §1

Row | SMILES | MIC [1] [µM] | CC50 [2] [µM] | IC50 [3] [µM] | MIC [15] [µM] | IC50 [17] [µM] | also measured
1 | Cc1c(CCC(=O)O)c(=O)oc2c(C)c(OCc3cccc4ccccc34)ccc12 | > 100 | 6 | 107 | 6 (≈ 2.41 µg/mL) | 65 | MIC [4]: 5 µg/mL (≈ 12.4 µM); MIC [5]: 15.1 µg/mL (≈ 37.5 µM); Ratio IC50 [6]: 2; MIC [7]: 2.5 µg/mL (≈ 6.21 µM); inhibition [8]: inactive; MIC [9]: > 40 µg/mL; MIC [10]: 2.5 µg/mL (≈ 6.21 µM); MIC [11]: 2.5 µg/mL (≈ 6.21 µM); MIC [12]: > 40 µg/mL; MIC [13]: 2.5 µg/mL (≈ 6.21 µM); MIC [14]: > 40 µg/mL; MIC [16]: > 40 µg/mL; MIC [18]: 5 µg/mL (≈ 12.4 µM); MIC [19]: > 40 µg/mL
2 | CCOc1ccccc1C(=O)Nc1nc2ccc(S(N)(=O)=O)cc2s1 | > 100 | 10 | > 100 | > 100 | 56 | inhibition [20]: inactive
3 | Cc1ccc(C)n1-c1ccc(SCC(=O)O)cc1 | > 100 | > 100 | – | > 100 | 4 | –
4 | COc1cc(/C=C2\SC(=S)N(c3cccc(C(F)(F)F)c3)C2=O)cc(OC)c1O | > 100 | > 100 | 95 | > 100 | 4 | –
5 | Cc1c(CCC(=O)O)c(=O)oc2c(C)c(OCc3ccc(Br)cc3F)ccc12 | > 100 | > 100 | 25 | 10 (≈ 4.49 µg/mL) | 180 | inhibition [21]: 16%; inhibition [22]: Active; MIC [4]: > 45 µg/mL; MIC [5]: 4.2 µg/mL (≈ 9.35 µM); Ratio IC50 [6]: 2; MIC [7]: 2.8 µg/mL (≈ 6.23 µM); inhibition [8]: inactive; MIC [9]: > 45 µg/mL; MIC [10]: 11.2 µg/mL (≈ 24.9 µM); inhibition [23]: Active; MIC [11]: 2.8 µg/mL (≈ 6.23 µM); MIC [12]: > 45 µg/mL; MIC [13]: 2.8 µg/mL (≈ 6.23 µM); MIC [14]: > 45 µg/mL; Ki [24]: 8 µM; Activity [25]: Active; MIC [16]: > 45 µg/mL; MIC [18]: 5.6 µg/mL (≈ 12.5 µM); MIC [19]: > 45 µg/mL
6 | Cc1noc(NS(=O)(=O)c2ccc(NC(=O)CSc3nnc(-c4ccccc4)c(-c4ccccc4)n3)cc2)c1C | 75 (≈ 43 µg/mL) | 68 | 61 | 50 (≈ 28.6 µg/mL) | 47 | MIC [4]: 57.3 µg/mL (≈ 100 µM); MIC [5]: > 60 µg/mL; MIC [7]: 57.3 µg/mL (≈ 100 µM); inhibition [8]: inactive; MIC [9]: 28.7 µg/mL (≈ 50.1 µM); MIC [10]: 43 µg/mL (≈ 75.1 µM); MIC [11]: 57.3 µg/mL (≈ 100 µM); MIC [12]: > 60 µg/mL; MIC [13]: 57.3 µg/mL (≈ 100 µM); MIC [14]: 57.3 µg/mL (≈ 100 µM); MIC [16]: > 60 µg/mL; MIC [18]: 57.3 µg/mL (≈ 100 µM); MIC [19]: > 60 µg/mL
7 | Oc1ccc(O)c(-c2ccc(-c3nnc(S)o3)o2)c1 | > 100 | 66 | > 100 | 25 (≈ 6.91 µg/mL) | > 100 | –
8 | COc1cc(C(=O)Nc2nc3ccc(S(=O)(=O)N4CCOCC4)cc3s2)cc(OC)c1OC | > 100 | 70 | > 100 | > 100 | 15 | inhibition [20]: inactive
9 | COc1ccc(Nc2nc(N)nc(-c3cc4ccccc4o3)n2)cc1 | > 100 | 4 | > 100 | > 100 | 21 | –
10 | Cc1ccc(C)n1-c1ccc(C(=O)O)c(O)c1 | 50 (≈ 11.6 µg/mL) | > 100 | > 100 | 50 (≈ 11.6 µg/mL) | – | –
11 | COc1cc(/C=C2\SC(=S)N(c3ccc([N+](=O)[O-])cc3)C2=O)cc(OC)c1O | > 100 | 11 | – | > 100 | 0.7 | –
12 | CO[C@@H]1[C@@H](OC(=O)c2ccc(C)[nH]2)[C@@H](O)[C@@H](Oc2ccc3c(O)c(NC(=O)c4c[nH]c(C(=O)Nc5c(O)c6ccc(O[C@H]7OC(C)(C)[C@H](OC)[C@@H](OC(=O)c8ccc(C)[nH]8)[C@H]7O)c(C)c6oc5=O)c4C)c(=O)oc3c2C)OC1(C)C [COUMERMYCIN] | – | – | – | – | – | IC50 [26]: < 1 µM
13 | Nn1c(Cc2ccccc2F)nnc1SCc1cc(=O)oc2cc(O)c(O)cc12 | > 100 | > 100 | 100 | > 100 | 15 | Ratio IC50 [6]: 2
14 | CCC1(C)Cc2ccccc2-c2[nH]c3nnc(S)n3c(=O)c21 (centres undefined) | > 100 | 80 | 27 | 30 (≈ 9.37 µg/mL) | > 100 | –
15 | Cc1c(Cc2ccccc2)c(=O)oc2c(O)c(O)ccc12 | 24 (≈ 6.78 µg/mL) | 10 | 10 | 20 (≈ 5.65 µg/mL) | 42 | Ratio IC50 [6]: 2
16 | Cc1nc(-c2c[nH]c(C(=O)O)c2)cs1 | > 100 | > 100 | > 100 | > 100 | 12 | –
17 | Cn1c(SCc2cc(=O)oc3cc(O)c(O)cc23)nc2ccccc21 | 23 (≈ 8.15 µg/mL) | 35 | 100 | 55 (≈ 19.5 µg/mL) | 15 | Ratio IC50 [6]: 2
18 | COc1cc(/C=C2\SC(=S)N(c3cccc(Cl)c3)C2=O)cc(OC)c1O | > 100 | > 100 | 30 | > 100 | 3 | –
19 | COc1cc(/C=C2\SC(=S)N(c3ccc(Cl)cc3)C2=O)cc(OC)c1O | > 100 | > 100 | 73 | > 100 | 2 | –
